Test results as given in ChEMBL document CHEMBL5244228, “Novel linked butanolide dimer compounds increase adiponectin production during adipogenesis in human mesenchymal stem cells through peroxisome proliferator-activated receptor γ modulation” (Eur J Med Chem, 2020).
Calls of active or inactive are those of the source. No cut-off for these calls is given here.

Legend:
[1] = target: T1, Peroxisome proliferator-activated receptor delta (Homo sapiens) (UniProt Q03181); assay: Displacement of Fluormone Pan-PPAR Green from GST-tagged human PPAR-delta ligand binding domain at 10 uM by LanthaScreen TR-FRET competitive binding assay
T1 sequence (whole entry): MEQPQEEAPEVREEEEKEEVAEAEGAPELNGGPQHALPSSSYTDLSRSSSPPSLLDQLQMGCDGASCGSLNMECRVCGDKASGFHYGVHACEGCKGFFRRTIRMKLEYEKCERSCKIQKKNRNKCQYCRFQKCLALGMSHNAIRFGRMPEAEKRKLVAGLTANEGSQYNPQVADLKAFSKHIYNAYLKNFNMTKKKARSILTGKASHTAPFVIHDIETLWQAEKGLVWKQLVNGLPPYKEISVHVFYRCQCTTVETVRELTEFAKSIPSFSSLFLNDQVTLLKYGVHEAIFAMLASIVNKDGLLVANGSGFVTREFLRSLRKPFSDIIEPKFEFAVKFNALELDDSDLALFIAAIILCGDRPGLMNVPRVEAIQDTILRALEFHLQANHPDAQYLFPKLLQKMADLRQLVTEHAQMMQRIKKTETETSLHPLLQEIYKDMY
How it was run: (§1)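 TR-FRET competitive binding run with a LanthaScreen kit, following a previously described protocol; values read on a plate reader.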

[2] = target: T2, Peroxisome proliferator-activated receptor gamma (Homo sapiens) (UniProt P37231); assay: Displacement of Fluormone Pan-PPAR Green from GST-tagged human PPAR-gamma ligand binding domain at 10 uM by LanthaScreen TR-FRET competitive binding assay; how it was run: as §1
T2 sequence (whole entry): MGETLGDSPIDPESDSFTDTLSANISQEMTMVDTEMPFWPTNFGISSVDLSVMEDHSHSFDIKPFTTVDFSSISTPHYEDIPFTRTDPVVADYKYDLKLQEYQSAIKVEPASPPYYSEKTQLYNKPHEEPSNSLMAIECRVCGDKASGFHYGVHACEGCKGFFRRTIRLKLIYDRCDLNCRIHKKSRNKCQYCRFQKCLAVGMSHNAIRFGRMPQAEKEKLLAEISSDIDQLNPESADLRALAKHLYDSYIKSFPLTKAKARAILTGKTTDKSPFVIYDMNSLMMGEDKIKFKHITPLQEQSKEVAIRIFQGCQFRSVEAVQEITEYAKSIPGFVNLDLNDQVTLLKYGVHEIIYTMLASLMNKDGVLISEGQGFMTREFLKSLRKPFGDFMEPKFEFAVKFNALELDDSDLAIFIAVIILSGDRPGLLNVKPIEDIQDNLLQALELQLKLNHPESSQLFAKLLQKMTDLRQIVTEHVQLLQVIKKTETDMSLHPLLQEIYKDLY

[3] = target: T3, Peroxisome proliferator-activated receptor alpha (Homo sapiens) (UniProt Q07869); assay: Displacement of Fluormone Pan-PPAR Green from GST-tagged human PPAR-alpha ligand binding domain at 10 uM by LanthaScreen TR-FRET competitive binding assay; how it was run: as §1
T3 sequence (whole entry): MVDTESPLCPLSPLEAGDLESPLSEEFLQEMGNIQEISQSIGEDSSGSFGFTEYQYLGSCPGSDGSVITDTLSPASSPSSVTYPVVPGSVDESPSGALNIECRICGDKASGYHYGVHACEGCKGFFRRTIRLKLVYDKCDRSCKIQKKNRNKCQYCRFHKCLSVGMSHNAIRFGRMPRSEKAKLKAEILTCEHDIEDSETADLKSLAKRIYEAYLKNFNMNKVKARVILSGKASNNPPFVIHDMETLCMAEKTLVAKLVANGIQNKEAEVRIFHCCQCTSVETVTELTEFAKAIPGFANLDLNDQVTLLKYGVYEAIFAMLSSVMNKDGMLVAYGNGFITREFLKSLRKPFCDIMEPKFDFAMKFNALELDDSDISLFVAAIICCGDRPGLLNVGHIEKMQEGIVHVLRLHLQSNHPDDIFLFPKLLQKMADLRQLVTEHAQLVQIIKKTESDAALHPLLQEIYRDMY

[4] = target: T4, Peroxisome proliferator-activated receptor gamma (Homo sapiens, UniProt P37231); assay: Displacement of [3H]rosiglitazone from human PPAR-gamma incubated for 1 day by radioligand binding assay
T4 sequence (P37231 whole entry): T2 sequence (whole entry)

[5] = target: T4, Peroxisome proliferator-activated receptor gamma; assay: Agonist activity at PPAR-gamma in human BMMSC cells assessed as induction of adiponectin production in presence of IDX adipogenic induction medium and measured on day 5 by ELISA; assay type: cell-based
[6] = target: T2, Peroxisome proliferator-activated receptor gamma (Homo sapiens); assay: Partial agonist activity at PPAR-gamma in human BMMSC cells assessed as inhibition of pioglitazone-induced adiponectin production at 1 to 10 uM in presence of IDX adipogenic induction medium and pioglitazone and measured on day 5 by ELISA; assay type: cell-based; details: filed as partial agonist, dose 1-10 µM, time 5.0 day
How it was run: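 Human bone marrow MSCs grown in DMEM (1 g/L glucose), 10% FBS, 1% pen-strep. Adipogenesis induced in DMEM (4.5 g/L glucose), 10% FBS, insulin, dexamethasone, IBMX, with compounds co-added alongside pioglitazone. Supernatants collected on day 5; adiponectin quantified by ELISA. Mean ± SD, n = 3.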

[7] = target: T2, Peroxisome proliferator-activated receptor gamma (Homo sapiens); assay: Displacement of [3H]rosiglitazone from human PPAR-gamma at 30 uM incubated for 1 day by radioligand binding assay; details: filed as agonist

| Activity [1] | Activity ([2]; filed as agonist) | Activity [3] | Ki [4] | EC50 [5] | Activity ([2]; filed as partial agonist) | Activity [6] | Activity [7] | Compound |
| --- | --- | --- | --- | --- | --- | --- | --- | --- |
| inactive | Active | inactive |  |  |  |  |  | CCCCCCC/C=C1/C(=O)O[C@@H](C)[C@H]1O |
| inactive | Active | inactive |  |  |  |  |  | CCCCC/C=C1/C(=O)O[C@@H](C)[C@@H]1O |
| inactive | Active | inactive | 1.9 µM | > 30 µM |  |  |  | CCCCCCCCCCCCC/C=C1/C(=O)O[C@@H](C)[C@@H]1O |
| inactive | Active | inactive |  |  |  |  |  | CCCCCCCC/C=C1/C(=O)O[C@@H](C)[C@H]1O |
| inactive |  | inactive | 9.2 µM | > 30 µM | Active | Dose-Dependent Effect |  | CCCCCCCCCCCCC/C=C1/C(=O)O[C@@H](C)[C@H]1O |
| inactive | Active | inactive |  |  |  |  |  | CCCCCCCCCCC/C=C1/C(=O)O[C@@H](C)[C@H]1O |
| inactive | Active | inactive | > 30 µM | 25.3 µM |  |  | 48.5% | CCC/C=C1/C(=O)O[C@@H](C)[C@H]1O |
| inactive | Active | inactive | 22 µM | 19 µM |  |  |  | CCCC=C1C(=O)O[C@@H](C)[C@@H]1O |
| inactive | Active | inactive |  |  |  |  |  | CCCCCCCCCC/C=C1/C(=O)O[C@@H](C)[C@H]1O |
| inactive | Active | inactive |  |  |  |  |  | CCCCC/C=C1/C(=O)O[C@@H](C)[C@H]1O |
| inactive | Active | inactive |  |  |  |  |  | CCCCCCCCCCCC/C=C1/C(=O)O[C@@H](C)[C@H]1O |
| inactive | Active | inactive |  |  |  |  |  | CCCCCCCCC/C=C1/C(=O)O[C@@H](C)[C@H]1O |
